# Shown are actives, neighbours in structure and some others; about 4.3% of the full set was active somewhere.
# WT yeast gro inh: growth inhibition of WT strain, primary screen, mitochondrial fusion inhibitor project, WT and mutant strains, chemical genetic; mitochondrial fusion phenotypic screen; inhibition, % at 10 µM; 190,000 compounds, 2.1% hits; AID 1362, 2008; in the data active = inhibition above about 58%; tested in S. cerevisiae
# RAM inhibit: inhibitors of the yeast RAM network, primary screen, dse1pr::URA3 reporter, 5-FOA selection | S. cerevisiae dse1pr::URA3 reporter, 5-FOA growth OD615, 2 d; analog-sensitive cbk1-as2 kinase mutant strain | inhibition, % at 50 µM | 190,000 compounds, 1.8% hits;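 active = inhibition above a set limit, 3 SD over mean compound inhibition, cut at about 8.4% in these data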;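 also: 0% = DMSO-only wells with no growth and 100% = 10 µM 1-NA-PP1 full growth; inhibition rescues growth on 5-FOA so higher OD means more RAM inhibition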
# Yeast life ext: compounds extending yeast replicative lifespan, primary screen, S. cerevisiae, OD615; S. cerevisiae growth with nicotinamide; deaD strain in restrictive glucose medium; 130,000 compounds, 0.68% hits; inhibition of the nicotinamide effect, % at 10 µM;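 active = inhibition above a set limit, placed 3 SD over the median of all compounds, cut at about 26% in these data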;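 also: 0% = nicotinamide-treated wells and 100% = cells grown without nicotinamide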
#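 Assay system: DeaD-strain S. cerevisiae. Medium: CSMM-D glucose medium, restrictive. Reagent: nicotinamide, 1.5 mM, co-present with compound. Compound: 10 µM single point, 0.25% DMSO. Schedule: culture preincubation 4 h, compound exposure 48 h, both 30 °C. Detection: absorbance at 615 nm.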
# BB579 growth dn: growth inhibitors of yeast BB579 in restrictive medium, primary screen, yeast lifespan-shortening project, S. cerevisiae; inhibition, % at 10 µM; 140,000 compounds, 0.51% hits; AID 804, 2007; OD615, 48 h;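 active = inhibition above a set limit, 3 SD over the mean compound inhibition, cut at about 44% in these data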
#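 Test system: DeaD yeast strain BB579 / Buffer or medium: restrictive glucose-based CSMM-D medium / Doses: single 10 µM dose / Schedule: 4 h cell preincubation, 48 h compound exposure, 30 °C humidified / Technique: culture absorbance at 615 nm / Controls: amphotericin B positive control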
# Starred values were filed as active, the others as inactive; x = no result given.
SMILES,WT yeast gro inh,RAM inhibit,Yeast life ext,BB579 growth dn
Cc1cccc(CN2CCN(Cc3cccc(-n4cccn4)c3)CC2CCO)n1 (centres undefined),-1.2,0.1,x,x
O=C(NC(c1ccccc1)c1ccccc1)c1ccc(Br)o1,4.5,7.7,-12.1,-10.1
Cc1ccc(NC(=O)COC(=O)c2cc(Cl)ccc2[N+](=O)[O-])c(C)c1,-12.7,3.6,1.9,-7.4
O=C(CCN1C(=O)/C(=C/c2cccs2)SC1=S)NC1=NCCS1,72.4*,4.6,-2.3,-32.4
COc1ccc(Nc2nc(-c3cccs3)nc3ccccc23)cc1,46.4,1.4,2.1,-30.5
CCOc1ccc(NC(=S)N(CCc2c(C)[nH]c3ccc(C)cc23)Cc2cccnc2)cc1,4.6,1.1,-0.5,-13.1
COc1ccc(-c2nc(C#N)c(N3CCN(c4ccccc4)CC3)o2)cc1,8.6,2.2,-10.5,-26.0
CS(=O)(=O)Nc1ccc(C2=NN(C(=O)c3ccco3)C(c3ccc(F)cc3)C2)cc1 (centres undefined),10.2,5.7,x,x
CC(C)(C)n1nnnc1C(c1ccc(C(F)(F)F)cc1)N(Cc1ccccc1)Cc1ccco1 (centres undefined),-2.3,10.9*,-8.0,-18.2
CC(C)N=c1scc(-c2cccs2)n1/N=C/c1ccc(O)c(O)c1O,81.8*,1.7,2.0,96.2*
FC(F)(F)c1cc(CCN2C(=S)NC[C@@H]2Cc2ccccc2)cc(C(F)(F)F)c1,64.0*,6.1,x,x
COc1ccc(NC(=O)c2cc3c(=O)n(C)c4ccccc4c3s2)cc1OC,-4.5,3.5,x,x
COc1ccc(Cn2nnnc2C(CC(C)C)N2CCN(c3ccccc3)CC2)cc1 (centres undefined),15.1,2.5,-9.8,-7.0
CCOC(=O)c1c(C(=O)OCC)c(C)n(CCc2ccc(OC)c(OC)c2)c1C,10.4,2.0,4.3,-32.2
O=C(/C=N/O)NCCN1CCCCC1,59.4*,0.7,-10.3,-23.4
COc1ccc(N2C(=O)CC2(C#N)c2ccc(OCc3ccccc3)cc2)cc1 (centres undefined),-5.6,10.7*,5.5,-23.3
CCc1c(C(=O)NCCc2ccc(OC)c(OC)c2)[nH]c(C)c1C(C)=O,4.5,-0.3,47.4*,-28.1
O=c1cc(N2CCCCC2)c(-c2ccccc2)nn1Cc1cccc(Cl)c1,86.3*,5.3,-6.3,-38.3
CCCn1c(SCC(=O)c2cc(C)c(C)cc2C)n[nH]c1=O,8.7,1.6,-20.2,-43.8
NC(=O)C1CCN(c2ncc(C(F)(F)F)cc2Cl)CC1,-14.3,-0.5,x,x
CCc1ccccc1NCC(=O)Nc1ccc(Cl)c(C(F)(F)F)c1,79.8*,4.5,-6.5,32.3
Cc1ccc(-n2c(=O)[nH]c3cc(C(=O)NC4CCN(Cc5ccccc5)CC4)ccc3c2=O)cc1,4.0,0.3,-19.7,-34.2
O=C1NC2(CCCCC2)NN1c1ccccc1,2.4,1.9,-4.3,-12.2
O=C(COc1ccc(Cl)cc1Cl)NNC(=S)Nc1ccc(F)cc1,61.7*,4.1,-2.8,-19.2
c1ccc(Cc2nc(-c3ccccn3)no2)cc1,-3.8,1.1,-9.1,-39.5
SMILES,WT yeast gro inh,RAM inhibit,Yeast life ext,BB579 growth dn
CCCCOCC1CN(c2ccccc2)C(=O)CS1 (centres undefined),7.5,0.9,2.7,-29.6
CNc1nnc(-c2cc3cc(Cl)ccc3oc2=O)s1,40.5,3.6,-12.1,56.8*
CCOC(=O)C(C)(C)N(Cc1ccc(C)cc1)S(=O)(=O)c1ccc(Cl)c([N+](=O)[O-])c1,38.1,9.8*,-3.0,-24.8
Cc1cc2c(cc1C)CSC(c1c(O)ccc3ccccc13)SC2,96.7*,2.2,-8.7,19.6
COc1cc(CC(=O)OCC(=O)Nc2cc([N+](=O)[O-])ccc2Cl)cc(OC)c1OC,-13.2,-1.0,0.5,-26.1
CCOc1ccc(/C=C/C(=O)NCc2ccccc2)cc1,4.2,0.8,-5.3,-22.0
C=CCn1c(C)cc(C(=O)CSc2nc3ccccc3c(=O)[nH]2)c1C,2.9,2.2,69.0*,-60.7
Cc1ccc(NC(=O)CN2C(=O)N/C(=C/c3ccc(C)o3)C2=O)cc1,22.3,1.4,-17.3,-55.1
O=C(N[C@@H](Cc1c[nH]c2ccccc12)C(=O)O)c1ccc(Cl)cc1,-16.1,8.9*,x,x
Cc1ccc[n+](CC(=O)c2cc3ccccc3oc2=O)c1,9.8,2.6,36.3*,-25.8
COc1ccc(-c2csc(-c3cccs3)n2)c(OC)c1,63.8,6.2,x,x
O=C(O)c1ccccc1C(=O)NNc1cccc(Cl)n1,8.7,-1.2,x,x
c1ccc(-c2nc(NCc3cccnc3)c3oc4ccccc4c3n2)cc1,72.3*,1.7,-12.4,-49.0
Cc1[nH]c(=O)[nH]c(=O)c1S(=O)(=O)NCC12CC3CC(CC(C3)C1)C2,17.7,2.9,6.7,-52.0
Cc1c(C(=O)N/N=C/C(C)C)[nH]c2ccc([N+](=O)[O-])cc12,18.1,-0.7,-3.9,-36.0
COc1ccc(NC2=C3CC(C)CC=C3N(c3ccc(OC)cc3)C2=O)cc1 (centres undefined),1.1,5.1,x,x
O=c1oc(/C=C/c2ccco2)nc2sc3c(c12)CCC3,-16.8,2.7,-6.4,-31.5
COc1ccc(Oc2c(-c3ccc(O)cc3O)n[nH]c2C)cc1,-10.5,-1.0,-4.8,-26.3
Nc1nc(-c2ccc(Cl)cc2)c(N=Nc2ccc(S(=O)(=O)N3CCOCC3)cc2)s1,48.9,9.3*,5.0,-8.1
CCOC(=O)C1=C(C)NC(=O)C1CC(=O)O (centres undefined),11.1,0.0,2.5,-11.6
COc1cccc(N=C2SC(C(=O)Nc3ccccc3F)CC(=O)N2C)c1 (centres undefined),1.2,5.0,-3.6,-19.9
NNC(=O)C12CC3CC(C1)CC(n1ncnn1)(C3)C2,-3.7,0.9,6.3,-18.1
O=c1cc(N2CCCCC2)c(-c2ccccc2)nn1Cc1ccc(Cl)cc1Cl,72.8*,7.7,-5.2,-58.1
Cc1ccc(C(=O)N2CCN(S(=O)(=O)c3ccccc3[N+](=O)[O-])CC2)o1,-7.7,-0.6,x,x
Cn1c(=O)n(CCc2ccccc2)c(=O)c2c1nc1n2CCCN1Cc1ccccc1,13.1,2.4,-11.6,-9.4
SMILES,WT yeast gro inh,RAM inhibit,Yeast life ext,BB579 growth dn
CNc1nc(-c2ccccn2)nnc1-c1ccccc1,7.6,1.4,17.0,-85.5
CC(C)(C)c1ccc(OCc2nc(-c3ccccn3)no2)c(Br)c1,79.6*,4.3,-6.6,-7.6
CCOC(=O)c1cnc(-n2nc(C)cc2C)nc1NC1CCCCC1,82.3*,-2.3,-12.8,97.6*
O=C(/C=C/c1ccccc1)CC(O)(c1ccccc1)C(F)(F)F (centres undefined),42.7,3.2,34.9*,-26.5
CC1CCCCN1C(=O)Cn1cc(/C=C2/C(=O)Nc3ccccc32)c2ccccc21 (centres undefined),95.6*,9.4*,-4.7,-20.8
COc1ccc(-c2csc(Nc3ccccc3)n2)cc1,68.6*,5.3,x,x
CN(C)c1nc(OCCNC(=O)COc2ccccc2Cl)nc(N(C)C)n1,2.8,-1.4,x,-22.4
N#Cc1c(-c2c(Cl)cccc2Cl)noc1/C=C/Nc1ccc(C(=O)O)cc1,-4.8,8.6*,x,x
